IC50, Activity and Ka data for 13 compounds are collected here from ChEMBL document CHEMBL1821718, “Curcumin recognizes a unique binding site of tubulin” (J Med Chem, 2011).

Test [1] can be described thus: Inhibition of goat brain tubulin polymerization assessed as turbidity by UV spectrophotometry. More on the design: species or system Capra hircus. An outline of the steps:
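Goat brain tubulin in PEM buffer (50 mM PIPES pH 7, 1 mM EGTA, 0.5 mM MgCl2) with 1 mM GTP. Assembly initiated with 10% DMSO at 37 °C and turbidity followed at 360 nm. Half-maximal inhibition taken as the concentration reducing polymer mass by 50%; run in triplicate, at least two repetitions.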

Test [2] is filed under the species Capra hircus. The experiment in a line: Binding affinity to goat brain tubulin by isothermal titration calorimetry. For orientation: Isothermal titration calorimetry measures the heat released or taken up as one component is titrated into another.
Test [3] relates to HeLa. The experiment in a line: Antiproliferative activity against human HeLa cells assessed as loss of cell viability after 48 hrs by MTT assay. The class given is functional, cell-based. Summed up:
(§1)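 Cells seeded at 1 × 10^4 per well in DMEM with 10% FBS, 1 mM L-glutamine and antibiotics at 37 °C, 5% CO2. Exposed to 0–50 μM compound for 48 h. MTT (2 mg/mL in PBS) added until purple precipitate formed; absorbance read at 570 nm against 650 nm reference. Mean ± SEM, n = 4; IC50 taken from concentration-response.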

Test [4] deals with A549. The experiment in a line: Antiproliferative activity against human A549 cells assessed as loss of cell viability after 48 hrs by MTT assay. It counts as functional, cell-based. The conditions noted are these: A549, 48 h. An outline of the steps: as §1
For orientation: Tetrazolium dyes change colour on reduction, which living cells bring about.

Test [5] has as its system HeLa. Briefly: Induction of cell cycle arrest in human HeLa cells assessed as accumulation in G2/M phase at 5 uM after 24 hrs by flow cytometry. It counts as functional, cell-based. On the technique in general: Flow cytometry measures light scatter and fluorescence of single cells or particles in a stream.
For test [6], the system named is HeLa. Briefly: Cell cycle arrest in nocodazole pre-treated human HeLa cells at 5 uM assessed as accumulation in G2/M phase after 8 hrs by flow cytometry. It counts as functional. An outline of the steps:
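HeLa cells at 1 × 10^6 cells/mL held 20 h in nocodazole (2 μM in methods; 1.5 μM in text), washed, then given fresh medium with 5 μM compound for 8 h. Fixed in ice-cold methanol, treated 4 h at 37 °C with 1 mg/mL RNase A, stained with PI. G2/M fraction measured by FACS.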

Test [7] concerns A549. Briefly: Induction of apoptosis in human A549 cells assessed as apoptotic cells at 5 uM after 48 hrs by FITC-conjugated annexin-V/PI assay. It counts as functional. Summed up:
(§2)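 About 1 × 10^6 A549 or HeLa cells treated with 0–5 μM compound for 48 h. Stained 15 min at room temperature in the dark with FITC-annexin V (1 μg/mL) and PI (0.5 μg/mL) in Ca2+-enriched binding buffer. Annexin-V-positive fraction quantified by flow cytometry.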

Test [8] deals with HeLa. Briefly: Induction of apoptosis in human HeLa cells assessed as apoptotic cells at 5 uM after 48 hrs by FITC-conjugated annexin-V/PI assay. It counts as functional. An outline of the steps: as §2
Test [9] deals with A549. The experiment in a line: Induction of apoptosis in human A549 cells assessed as abnormality in nuclear DNA at 5 uM by DAPI staining technique. It counts as functional, cell-based.
Test [10] has as its system HeLa. The experiment in a line: Induction of apoptosis in human HeLa cells assessed as abnormality in nuclear DNA at 5 uM by DAPI staining technique. The class given is functional, cell-based.
Test [11] relates to A549. The experiment in a line: Disruption of human A549 cell morphology at 2.5 to 5 uM after 24 hrs by phase contrast microscopy. It counts as functional, cell-based. Summed up:
(§3)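 A549 and HeLa cells grown in DMEM with 10% FBS at 37 °C, 5% CO2, exposed to 2.5 or 5 μM compound for 24 h. Morphology of control and treated cells recorded by inverted phase-contrast microscopy.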

The subject of test [12] is HeLa. The experiment in a line: Disruption of human HeLa cell morphology at 2.5 to 5 uM after 24 hrs by phase contrast microscopy. The class given is functional, cell-based. An outline of the steps: as §3
In test [13] the test system is A549. The experiment in a line: Disruption of interphase microtubule network in human A549 cells at 2.5 uM after 24 hrs by confocal microscopy. It counts as functional, cell-based. Summed up: (§4)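 A549 or HeLa cells at 10^6 cells/mL exposed to 0–2.5 μM compound for 24 h. PBS-washed, fixed in 2% paraformaldehyde, permeabilized 1 h (0.1% Na citrate, 0.1% Triton), blocked in 5% BSA. Stained with mouse anti-α-tubulin (1:200) then rhodamine anti-mouse IgG (1:150) plus DAPI 1 μg/mL. Interphase network imaged by confocal microscopy; n = 3.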

The test system of test [14] is HeLa. Briefly: Disruption of interphase microtubule network in human HeLa cells at 2.5 uM after 24 hrs by confocal microscopy. It counts as functional, cell-based. An outline of the steps:
as §4

The test system of test [15] is A549. The experiment in a line: Perturbation of spindle microtubule and chromosomal organization in human A549 cells at 2.5 uM after 24 hrs by immunofluorescence method. It counts as functional, cell-based. Summed up:
(§5)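 Cells exposed to 0–2.5 μM compound for 24 h, fixed in 2% paraformaldehyde, permeabilized, blocked with 5% BSA. Spindles stained with anti-α-tubulin (1:200) and rhodamine secondary (1:150); chromosomes stained with DAPI (1 μg/mL). Bipolar spindle and metaphase-plate alignment scored by confocal microscopy; three experiments.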

Test [16] concerns HeLa. Briefly: Perturbation of spindle microtubule and chromosomal organization in human HeLa cells at 2.5 uM after 24 hrs by immunofluorescence method. The class given is functional, cell-based. An outline of the steps:
as §5

Test [17] deals with A549. The experiment in a line: Disruption of interphase microtubule network in human A549 cells after 24 hrs by confocal microscopy. It counts as functional, cell-based. Summed up: as §4
Test [18] relates to HeLa. Briefly: Disruption of interphase microtubule network in human HeLa cells after 24 hrs by confocal microscopy. It counts as functional, cell-based. Summed up:
as §4

Test [19] in a line: Binding affinity to goat brain tubulin by spectrofluorimetry.
Test [20] deals with MCF7. The experiment in a line: Cell cycle arrest in nocodazole pre-treated human MCF7 cells. The class given is functional, cell-based.
In test [21] the test system is HeLa (Homo sapiens). The experiment in a line: Induction of cell cycle arrest in human HeLa cells assessed as accumulation in G2/M phase at 5 uM after 24 hrs by flow cytometry.

Calls of active or inactive are those of the source. No cut-off for these calls is given here.

Regarding `COc1cc(/C=C/c2cc(/C=C/c3ccc(O)c(OC)c3)n(-c3ccc(F)cc3)n2)ccc1O`, in test [1], the IC50 – broadly, the concentration at which inhibition is half-maximal – was 34 µM.

Turning to `COc1cc(/C=C/C(=O)CC(=O)/C=C/c2ccc(OC(C)=O)c(OC)c2)ccc1OC(C)=O`, the half-inhibitory concentration (IC50) in [1] was 60 µM.

For the compound `O=C(O)/C=C/c1ccccc1`, the result in test [2] was inactive.

In the case of `O=C(O)/C=C/c1ccccc1O`, in test [2], the result was inactive.

For the compound `COc1cc(/C=C/c2cc(/C=C/c3ccc(O)c(OC)c3)n(-c3cccc([N+](=O)[O-])c3)n2)ccc1O`, the IC50 in test [1] turned out to be 36 µM.

Regarding `COc1cc(/C=C/c2cc(/C=C/c3ccc(O)c(OC)c3)on2)ccc1O`, the concentration for half-maximal inhibition (IC50) in [1] was 26 µM.

In the case of `COc1cc(/C=C/c2cc(/C=C/c3ccc(O)c(OC)c3)[nH]n2)ccc1O` [CURCUMIN PYRAZOLE], in test [1], the IC50 came to 23 µM.

`O=C(O)/C=C/c1ccc(O)cc1O`: in test [2], the outcome was inactive.

For the compound `COc1ccc(-n2nc(/C=C/c3ccc(O)c(OC)c3)cc2/C=C/c2ccc(O)c(OC)c2)cc1`, the IC50 in [1] worked out at 38 µM.

For the compound `COc1ccc(/C=C/C(=O)O)cc1OC`, in test [2], the result was inactive.

As to `O=C(O)/C=C/c1ccc(O)c(O)c1`, the outcome in [2] was inactive.

As to `COc1cc(C=C(C(=O)/C=C/c2ccc(O)c(OC)c2)C(=O)/C=C/c2ccc(O)c(OC)c2)ccc1O`, the concentration for half-maximal inhibition (IC50) in [1] was 16 µM; in [3], 6 µM; in test [4] it was 7 µM. The outcome in [5] was inactive. For the same compound, the Activity in [6] is 35%; in [7], 45%; in test [8] it was 38%; in [17], “Dose-dependent effect”; in test [18], “Dose-dependent effect”. For the same compound, the outcome in test [9], in test [10], in test [11], in test [12], in test [13] and in test [14] was Active. For the same compound, the outcome in [15] and in [16] was Active. Also, the Ka in test [19] came out at 2.5 ×10⁶ /M.

With `COc1cc(/C=C/C(=O)CC(=O)/C=C/c2ccc(O)c(OC)c2)ccc1O` [CURCUMIN], the IC50 in test [1] is 20 µM; in test [4] it was 17 µM. Moreover, the outcome in test [5], in test [9], in test [10], in [11], in test [12] and in [13] was inactive. Also, the outcome in [14], in test [15], in test [16] and in test [21] was inactive. Besides, the outcome in test [20] was Active. For the same compound, the Activity in [6] is listed as 18%; in test [7], 16%; in test [8], 8%. The Ka in [19] came to 5.01 ×10⁵ /M.
